In ChEMBL document CHEMBL4038284, “Synthesis of novel quinoline-based 4,5-dihydro-1H-pyrazoles as potential anticancer, antifungal, antibacterial and antiprotozoal agents” (Eur J Med Chem, 2017):
In brackets after ≈: the same amount, converted by molar mass.

Columns and labels:
Neisseria gonorrhoeae = assay: Antibacterial activity against beta lactamase positive Neisseria gonorrhoeae ATCC 31426 by oxidase test; assay type: functional
Summary of the method: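 Agar dilution MIC on GC agar with 1% isovitalex containing increasing compound concentrations. Plates inoculated with about 1×10^4 CFU (5 µL). MIC is the lowest concentration that inhibited growth, with growth confirmed by oxidase test. Run in duplicate, repeated at least three times.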

U-937 = assay: Cytotoxicity against human U937 cells after 72 hrs by MTT assay; assay type: cell-based; settings: u-937, 72 h
Summary of the method: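 Exponentially growing U-937 at 1 × 10^5 cells/mL in RPMI-1640 with 10% FBS were exposed to 200, 50, 12.5 and 3.125 µg/mL for 72 h at 37 °C, 5% CO2. MTT for 3 h, stopped with isopropanol/SDS, formazan read at 570 nm, blank-corrected. LC50 by Probit from % viability against untreated cells. Triplicate, at least two independent experiments.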

Plasmodium falciparum = assay: Antiplasmodial activity against chloroquine-sensitive Plasmodium falciparum 3D7 assessed as reduction in parasitic LDH activity after 48 hrs by Malstat reagent based […] method; assay type: functional; settings: 3D7, 48 h
Summary of the method: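 Unsynchronized P. falciparum 3D7 at 0.5% parasitemia and 1% hematocrit in RPMI with 3% Albumax II. Exposed to 100, 25, 6.25 and 1.56 µg/mL for 48 h at 37 °C under 90% N2/5% CO2/5% O2. After three freeze-thaw cycles, LDH measured with Malstat and NBT/PES, 1 h in the dark, read at 650 nm. IC50 by Probit; triplicate, ≥2 experiments.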

Candida albicans [1] = assay: Growth inhibition of Candida albicans ATCC 10231 at 15.62 ug/ml incubated for 48 hrs under dark condition by broth microdilution method relative to control; assay type: functional; settings: ATCC 10231, 48 h, read-out: GI
Summary of the method: (§1)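 CLSI M27-A3 broth microdilution in RPMI-1640, DMSO ≤1%. Inoculum 1-5 × 10^3 CFU/mL. Incubated 48 h at 30 °C, dark. % inhibition = 100 − (OD405 test − sterility control)/(OD405 growth control − sterility control), with growth and sterility control wells. Triplicate.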

Candida albicans [2] = assay: Antifungal activity against Candida albicans ATCC 10231 incubated for 48 hrs under dark condition by broth microdilution method; assay type: functional; settings: ATCC 10231, 48 h
Summary of the method: (§2)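 CLSI M27-A3 broth microdilution in RPMI-1640, DMSO ≤1%, compounds at 250-0.98 µg/mL final. Inoculum 1-5 × 10^3 CFU/mL. Incubated 48 h at 30 °C in a moist dark chamber, read at OD405. MIC80 and MIC50 taken from % inhibition dose-response curves (mean ± SEM, triplicate). Amphotericin B was the positive control.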

Trypanosoma cruzi = assay: Antitrypanosomal activity against Trypanosoma cruzi Tulahuen intracellular amastigote harboring LacZ infected in human U937 cells after 72 hrs by CPRG/Nonidet reagent based spectrophotometric method; assay type: functional, cell-based; settings: U-937, 72 h
Summary of the method: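 U-937 cells at 2.5 × 10^5 cells/mL in RPMI-1640 with 10% serum and 0.1 µg/mL PMA were infected with β-galactosidase-transfected Tulahuen epimastigotes at 5 parasites per cell. Infected cells were exposed to 50, 12.5, 3.125 and 0.78 µg/mL for 72 h. CPRG (100 uM) and 0.1% Nonidet P-40 were added for 3 h, read at 570 nm. EC50 by Probit. Triplicate, at least two experiments; benznidazole as reference.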

Cryptococcus neoformans [3] = assay: Growth inhibition of Cryptococcus neoformans ATCC 32264 at 15.62 ug/ml incubated for 48 hrs under dark condition by broth microdilution method relative to control; assay type: functional; settings: ATCC 32264, 48 h, read-out: GI; summary of the method: as §1
Staphylococcus aureus [4] = assay: Antibacterial activity against methicillin-resistant Staphylococcus aureus ATCC 43300 after 24 hrs by resazurin dye based microdilution assay; assay type: functional; settings: ATCC 43300, 24 h
Summary of the method: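 Broth microdilution in Mueller Hinton broth, inoculum 5 × 10^5 – 8 × 10^5. Compound stocks diluted in MHB with 5% DMSO and 0.1% Tween 80. Incubation 24 h at 35-37 °C. MIC is the lowest concentration with visible growth inhibition and/or by resazurin (1 mg/mL) read-out. Gentamicin as control. Run in duplicate, replicated at least three times.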

Candida albicans [5] = assay: Growth inhibition of Candida albicans ATCC 10231 at 31.25 ug/ml incubated for 48 hrs under dark condition by broth microdilution method relative to control; assay type: functional; settings: ATCC 10231, 48 h, read-out: GI; summary of the method: as §1
Klebsiella pneumoniae [6] = assay: Antibacterial activity against carbapenemase positive Klebsiella pneumoniae BAA 1705 after 24 hrs by resazurin dye based microdilution assay; assay type: functional; settings: BAA 1705, 24 h
Summary of the method: (§3)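 MIC taken as the lowest concentration giving visible inhibition and/or by resazurin (1 mg/mL). Gentamicin was the control. Run in duplicate, repeated at least three times.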

Staphylococcus aureus [7] = assay: Antibacterial activity against methicillin-sensitive Staphylococcus aureus ATCC 25923 after 24 hrs by resazurin dye based microdilution assay; assay type: functional; settings: ATCC 25923, 24 h; summary of the method: as §3
Cryptococcus neoformans [8] = assay: Growth inhibition of Cryptococcus neoformans ATCC 32264 at 7.8 ug/ml incubated for 48 hrs under dark condition by broth microdilution method relative to control; assay type: functional; settings: ATCC 32264, 48 h, read-out: GI; summary of the method: as §1
Cryptococcus neoformans [9] = assay: Growth inhibition of Cryptococcus neoformans ATCC 32264 at 3.4 ug/ml incubated for 48 hrs under dark condition by broth microdilution method relative to control; assay type: functional; settings: ATCC 32264, 48 h, read-out: GI
Escherichia coli = assay: Antibacterial activity against Escherichia coli ATCC 25922 after 24 hrs by resazurin dye based microdilution assay; assay type: functional; settings: ATCC 25922, 24 h; summary of the method: as §3
Cryptococcus neoformans [10] = assay: Antifungal activity against Cryptococcus neoformans ATCC 32264 incubated for 48 hrs under dark condition by broth microdilution method; assay type: functional; settings: ATCC 32264, 48 h; summary of the method: as §2
Cryptococcus neoformans [11] = assay: Growth inhibition of Cryptococcus neoformans ATCC 32264 at 62.5 ug/ml incubated for 48 hrs under dark condition by broth microdilution method relative to control; assay type: functional; settings: ATCC 32264, 48 h, read-out: GI; summary of the method: as §1
Candida albicans [12] = assay: Growth inhibition of Candida albicans ATCC 10231 at 125 ug/ml incubated for 48 hrs under dark condition by broth microdilution method relative to control; assay type: functional; settings: ATCC 10231, 48 h, read-out: GI; summary of the method: as §1
Leishmania panamensis = assay: Antileshmanial activity against EpiR/GFP fused Leishmania panamensis MHOM/CO/87/UA140 intracellular amastigotes infected in human […] cells after 72 hrs by flow cytometric method; assay type: functional, cell-based; settings: MHOM/CO/87/UA140, 72 h
Summary of the method: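 PMA-treated U-937 cells (3 × 10^5 cells/mL) infected with stationary-phase GFP L. panamensis promastigotes (15:1), 3 h at 34 °C, then washed. After 24 h, compounds added at 50, 12.5, 3.125 and 0.78 µg/mL for 72 h at 37 °C. EC50 by Probit; triplicate, two experiments.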

Cryptococcus neoformans [13] = assay: Growth inhibition of Cryptococcus neoformans ATCC 32264 at 125 ug/ml incubated for 48 hrs under dark condition by broth microdilution method relative to control; assay type: functional; settings: ATCC 32264, 48 h, read-out: GI; summary of the method: as §1
Candida albicans [14] = assay: Growth inhibition of Candida albicans ATCC 10231 at 3.4 ug/ml incubated for 48 hrs under dark condition by broth microdilution method relative to control; assay type: functional; settings: ATCC 10231, 48 h, read-out: GI
Staphylococcus aureus [15] = assay: Antibacterial activity against vancomycin-intermediate Staphylococcus aureus after 24 hrs by resazurin dye based microdilution assay; assay type: functional; summary of the method: as §3
Candida albicans [16] = assay: Growth inhibition of Candida albicans ATCC 10231 at 7.8 ug/ml incubated for 48 hrs under dark condition by broth microdilution method relative to control; assay type: functional; settings: ATCC 10231, 48 h, read-out: GI; summary of the method: as §1
Pseudomonas aeruginosa = assay: Antibacterial activity against Pseudomonas aeruginosa ATCC 27853 after 24 hrs by resazurin dye based microdilution assay; assay type: functional; settings: ATCC 27853, 24 h; summary of the method: as §3
Klebsiella pneumoniae [17] = assay: Antibacterial activity against ESBL positive Klebsiella pneumoniae ATCC 700603 after 24 hrs by resazurin dye based microdilution assay; assay type: functional; settings: Klebsiella pneumoniae, 700603, 24 h; summary of the method: as §3
Cryptococcus neoformans [18] = assay: Growth inhibition of Cryptococcus neoformans ATCC 32264 at 250 ug/ml incubated for 48 hrs under dark condition by broth microdilution method relative to control; assay type: functional; settings: ATCC 32264, 48 h, read-out: GI; summary of the method: as §1
Cryptococcus neoformans [19] = assay: Growth inhibition of Cryptococcus neoformans ATCC 32264 at 31.25 ug/ml incubated for 48 hrs under dark condition by broth microdilution method relative to control; assay type: functional; settings: ATCC 32264, 48 h, read-out: GI; summary of the method: as §1
Candida albicans [20] = assay: Growth inhibition of Candida albicans ATCC 10231 at 250 ug/ml incubated for 48 hrs under dark condition by broth microdilution method relative to control; assay type: functional; settings: ATCC 10231, 48 h, read-out: GI; summary of the method: as §1
Candida albicans [21] = assay: Growth inhibition of Candida albicans ATCC 10231 at 62.5 ug/ml incubated for 48 hrs under dark condition by broth microdilution method relative to control; assay type: functional; settings: ATCC 10231, 48 h, read-out: GI; summary of the method: as §1

Compound | MIC (Neisseria gonorrhoeae) | LC50 (U-937) | EC50 (Plasmodium falciparum) | inhibition of growth at 15.62 µg/mL (Candida albicans [1]) | MIC50 (Candida albicans [2]) | MIC80 (Candida albicans [2]) | EC50 (Trypanosoma cruzi) | inhibition of growth at 15.62 µg/mL (Cryptococcus neoformans [3]) | MIC (Staphylococcus aureus [4]) | inhibition of growth at 31.25 µg/mL (Candida albicans [5]) | MIC (Klebsiella pneumoniae [6]) | MIC (Staphylococcus aureus [7]) | inhibition of growth at 7.8 µg/mL (Cryptococcus neoformans [8]) | inhibition of growth at 3.4 µg/mL (Cryptococcus neoformans [9]) | MIC (Escherichia coli) | MIC50 (Cryptococcus neoformans [10]) | MIC80 (Cryptococcus neoformans [10]) | inhibition of growth at 62.5 µg/mL (Cryptococcus neoformans [11]) | inhibition of growth at 125 µg/mL (Candida albicans [12]) | EC50 (Leishmania panamensis) | other results
CC(=O)N1N=C(c2ccccc2)CC1c1cccc(Nc2ccnc3cc(Cl)ccc23)c1 (stereo not given) | > 1000 µg/mL | 5.8 µg/mL (≈ 13.2 µM) | 12.7 µg/mL (≈ 28.7 µM) | 19.8% | 250 µg/mL (≈ 567 µM) | ≥ 250 µg/mL | 4.26 µg/mL (≈ 9.66 µM) | 12.2% | > 1000 µg/mL | 21.2% | > 1000 µg/mL | > 1000 µg/mL | 8.77% | 0% | > 1000 µg/mL | 250 µg/mL (≈ 567 µM) | ≥ 250 µg/mL | 12.8% | 27.5% | 3.67 µg/mL (≈ 8.32 µM) | inhibition of growth at 125 µg/mL (Cryptococcus neoformans [13]): 41.9%; inhibition of growth at 3.4 µg/mL (Candida albicans [14]): 5.28%; MIC (Staphylococcus aureus [15]): > 1000 µg/mL; inhibition of growth at 7.8 µg/mL (Candida albicans [16]): 10.5%; MIC (Pseudomonas aeruginosa): > 1000 µg/mL; MIC (Klebsiella pneumoniae [17]): > 1000 µg/mL; inhibition of growth at 250 µg/mL (Cryptococcus neoformans [18]): 69.2%; inhibition of growth at 31.25 µg/mL (Cryptococcus neoformans [19]): 12.3%; inhibition of growth at 250 µg/mL (Candida albicans [20]): 53.3%; inhibition of growth at 62.5 µg/mL (Candida albicans [21]): 23.1%
Clc1ccc(N2N=C(c3ccc(Br)cc3)CC2c2cccc(Nc3ccnc4cc(Cl)ccc34)c2)cc1 (stereo not given) | > 1000 µg/mL | 35.7 µg/mL (≈ 60.7 µM) | 10.3 µg/mL (≈ 17.4 µM) | 6.77% | ≥ 250 µg/mL | ≥ 250 µg/mL | 29.5 µg/mL (≈ 50.1 µM) | 0.14% | > 1000 µg/mL | 7.39% | > 1000 µg/mL | > 1000 µg/mL | 0% | 0% | > 1000 µg/mL | ≥ 250 µg/mL | ≥ 250 µg/mL | 17.8% | 23.4% | 16 µg/mL (≈ 27.2 µM) | inhibition of growth at 125 µg/mL (Cryptococcus neoformans [13]): 23%; inhibition of growth at 3.4 µg/mL (Candida albicans [14]): 3.47%; MIC (Staphylococcus aureus [15]): > 1000 µg/mL; inhibition of growth at 7.8 µg/mL (Candida albicans [16]): 6.28%; MIC (Pseudomonas aeruginosa): > 1000 µg/mL; MIC (Klebsiella pneumoniae [17]): > 1000 µg/mL; inhibition of growth at 250 µg/mL (Cryptococcus neoformans [18]): 27.5%; inhibition of growth at 31.25 µg/mL (Cryptococcus neoformans [19]): 17%; inhibition of growth at 250 µg/mL (Candida albicans [20]): 39.6%; inhibition of growth at 62.5 µg/mL (Candida albicans [21]): 13.7%
